Results from different studies.
Lines come from different studies, so protocols differ.

For `N#Cc1ccc(NC(=S)NN=Cc2ccc(F)cc2)cc1`, the CC50 was > 100 µg/mL (CRFK; cell growth or viability, MTS).
With `COC(=O)[C@H]1[C@@H](OC(=O)c2ccccc2)C[C@@H]2CC[C@H]1N2C` the concentration was 310 ng/mL (male Sprague-Dawley rat, plasma; intraperitoneal, 10 mg/kg, 1 h).
`CC[C@@]1(O)C(=O)OCc2c1cc1n(c2=O)Cc2cc3ccccc3nc2-1` has a Papp B→A of 10 ×10⁻⁶ cm/s (MDCK; Caco-2; 100 µM, 105 min, pH 7.4).
For `COC(=O)C(NC(=O)c1cn(CCCCCF)c2ccccc12)C(C)(C)C` (stereo not drawn), the half-life was 17.1 h (male Sprague-Dawley rat, plasma; subcutaneous, 200 µg/kg).
With `Cl.Cl.O=C(CCN1CCCCC1)c1ccc(-c2ccc(C(=O)CCN3CCCCC3)cc2)cc1` the half-life was 6.05 h (Sprague-Dawley rat, plasma; oral, 25 mg/kg).
`O=C(Nc1cccnn1)N1CCN([C@@H]2CCOc3cc(C(F)(F)F)ccc32)CC1` has a concentration of 438 ng/g (male Sprague-Dawley rat, brain; oral, 1 mg/kg, 4 h).
`N#Cc1ccc(NC(=S)NN=Cc2ccccc2)cc1` gave a CC50 of > 100 µg/mL (CRFK; cell growth or viability, MTS).
`CN(C)[C@H]1C[C@@]23CC[C@@]4(O2)C(=CC[C@]2(C)C(c5ccc6ccncc6c5)=CC[C@H]24)C=C3[C@@H](O)[C@@H]1O` gave a CC50 of 100 µM (human PBMC; cell growth or viability, flow cytometry).
For `O=C(O)C(F)(F)C(F)(F)C(F)(F)C(F)(F)C(F)(F)C(F)(F)C(F)(F)F`, the Km was 65.8 µM (Solute carrier family 22 member 6 (SLC22A6, Homo sapiens, UniProt Q4U2R8); transporter uptake, substrate; HEK293; 2.5 min, pH 7.4).
